For experiment [1], the system named is A-375. Nature of the experiment: Cytotoxicity against human A375 cells after 72 hrs by MTT assay. The settings on record: for IC50: A-375, 72 h. The experiment is classed as functional, cell-based. The gist of the method:
(§1)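 Cancer lines grown in RPMI 1640 with 10% heat-inactivated FBS, 37 °C, 5% CO2. Cells trypsinized at 80-90% confluence, seeded at 2×10^3/well overnight, then given compounds (DMSO stocks diluted in medium) at various concentrations for 72 h at 37 °C. Controls: 0.1% DMSO negative, adriamycin positive. MTT (5 mg/ml) added for 4 h, formazan dissolved in SDS 12 h, A595 read. IC50 from dose-response curves.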

Experiment [2] can be described thus: (§2) Cytotoxicity against human PC3 cells after 72 hrs by MTT assay. Format: functional, cell-based. The settings on record: PC-3, 72 h. Put shortly: (§3)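 Cells trypsinized at 80-90% confluence, seeded at 2×10^3/well overnight, then given compounds (DMSO stocks diluted in medium) at various concentrations for 72 h at 37 °C. Controls: 0.1% DMSO negative, adriamycin positive. MTT (5 mg/ml) added for 4 h, formazan dissolved in SDS 12 h, A595 read. IC50 from dose-response curves.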
A general note: Tetrazolium assays rely on reduction of a dye to a coloured formazan, in cell work by metabolically active cells.

In experiment [3] the test system is PC-3. Described as §2. The experiment is classed as functional, cell-based. Put shortly:
as §3

For experiment [4], the system named is PC-3. Nature of the experiment: Selectivity index, ratio of IC50 for mouse NIH/3T3 cells to IC50 for human PC3 cells. The experiment is classed as functional. Put shortly:
(§4)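 Index is the IC50 in normal NIH3T3 cells divided by the IC50 in each cancer line. […] HCPT and adriamycin were used as positive controls.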

The test system of experiment [5] is MCF7. Nature of the experiment: Cytotoxicity against human MCF7 cells after 72 hrs by MTT assay. Format: functional, cell-based. The settings on record: for IC50: MCF7, 72 h. Put shortly:
as §1

For experiment [6], the system named is Bcap37. Nature of the experiment: Selectivity index, ratio of IC50 for mouse NIH/3T3 cells to IC50 for human Bcap37 cells. The experiment is classed as functional. The gist of the method:
as §4

For experiment [7], the system named is MGC-803. Description: Cytotoxicity against human MGC803 cells after 72 hrs by MTT assay. Format: functional, cell-based. The settings on record: for IC50: MGC-803, 72 h. The gist of the method:
as §1

Experiment [8] has as its system MCF7. Description: Selectivity index, ratio of IC50 for mouse NIH/3T3 cells to IC50 for human MCF7 cells. The experiment is classed as functional. Put shortly: as §4
In experiment [9] the test system is Bcap37. Nature of the experiment: Cytotoxicity against human Bcap37 cells after 72 hrs by MTT assay. Format: functional, cell-based. The settings on record: for IC50: Bcap37, 72 h. The gist of the method:
as §1

Experiment [10] has as its system A-375. Nature of the experiment: Selectivity index, ratio of IC50 for mouse NIH/3T3 cells to IC50 for human A375 cells. The experiment is classed as functional. Put shortly: as §4
The subject of experiment [11] is MGC-803. Nature of the experiment: Selectivity index, ratio of IC50 for mouse NIH/3T3 cells to IC50 for human MGC803 cells. Format: functional. Put shortly: as §4

From ChEMBL document CHEMBL3414513, “Synthesis and biological evaluation of betulonic acid derivatives as antitumor agents” (Eur J Med Chem, 2015) come the findings set out here.

Usually IC50 stands for the point on the concentration scale where inhibition reaches its midpoint. A high value points to weaker potency.

Consider `C=C(C)[C@@H]1CC[C@]2(C(=O)OCCN3CCN(C(=O)c4ccccc4C)CC3)CC[C@]3(C)[C@H](CC[C@@H]4[C@@]5(C)CCC(=O)C(C)(C)[C@@H]5CC[C@]43C)[C@@H]12`, for which the Activity result in the experiment with A-375 [1], in the experiment on PC-3 [3], with MCF7 [5], with MGC-803 [7] and in the experiment on Bcap37 [9] was “Dose-dependent effect” in each case. Moreover, the IC50 with A-375 [1] came to 4.5 µM; in [2], 8.7 µM; in the experiment on MCF7 [5], 5.4 µM; with MGC-803 [7], 4.5 µM; with Bcap37 [9], 6.4 µM. The “Ratio IC50” value in the experiment with PC-3 [4] came out at 2.43; with Bcap37 [6], 3.3; with MCF7 [8], 3.91; in the experiment on A-375 [10], 4.69; in the experiment with MGC-803 [11] it was 4.69.
`C=C(C)[C@@H]1CC[C@]2(C(=O)OCCCCN3CCCC3)CC[C@]3(C)[C@H](CC[C@@H]4[C@@]5(C)CCC(=O)C(C)(C)[C@@H]5CC[C@]43C)[C@@H]12`: the Activity result in the experiment with A-375 [1], in the experiment with PC-3 [3], in the experiment with MCF7 [5], in the experiment on MGC-803 [7] and in the experiment with Bcap37 [9] was “Dose-dependent effect” throughout. Moreover, the IC50 is 8.5 µM with A-375 [1]; 6.7 µM in [2]; 5.4 µM with MCF7 [5]; 4 µM in the experiment on MGC-803 [7]; 4.7 µM in the experiment on Bcap37 [9]. Further, the “Ratio IC50” value with PC-3 [4] is reported as 4.28; in the experiment on Bcap37 [6] it was 6.11; in the experiment on MCF7 [8], 5.31; in the experiment with A-375 [10], 3.38; with MGC-803 [11] it was 7.18.
On to `C=C(C)[C@@H]1CC[C@]2(C(=O)OCCN3CCN(C(=O)c4ccc(F)c(F)c4)CC3)CC[C@]3(C)[C@H](CC[C@@H]4[C@@]5(C)CCC(=O)C(C)(C)[C@@H]5CC[C@]43C)[C@@H]12`, for which the Activity result with A-375 [1], in the experiment with PC-3 [3], in the experiment on MCF7 [5], in the experiment on MGC-803 [7] and with Bcap37 [9] was “Dose-dependent effect” each time. Also, the IC50 worked out at 7.2 µM with A-375 [1]; 4.6 µM in experiment [2]; 3.7 µM with MCF7 [5]; 4.4 µM with MGC-803 [7]; 3.9 µM in the experiment with Bcap37 [9]. Besides, the “Ratio IC50” value is 4.02 in the experiment with PC-3 [4]; 4.74 in the experiment on Bcap37 [6]; 5 in the experiment on MCF7 [8]; 2.57 in the experiment with A-375 [10]; 4.2 with MGC-803 [11].
On to `C=C(C)[C@@H]1CC[C@]2(C(=O)OCCN3CCCCC3)CC[C@]3(C)[C@H](CC[C@@H]4[C@@]5(C)CCC(=O)C(C)(C)[C@@H]5CC[C@]43C)[C@@H]12`, for which the Activity entry with A-375 [1], in the experiment with PC-3 [3], with MCF7 [5], in the experiment with MGC-803 [7] and in the experiment with Bcap37 [9] was “Dose-dependent effect” throughout. The IC50 with A-375 [1] is 17.1 µM; in experiment [2] it was 18.8 µM; in the experiment on MCF7 [5], 16 µM; in the experiment with MGC-803 [7], 12.5 µM; with Bcap37 [9], 16.9 µM.
Regarding `C=C(C)[C@@H]1CC[C@]2(C(=O)OCCN3CCN(C(=O)c4c(Cl)cccc4Cl)CC3)CC[C@]3(C)[C@H](CC[C@@H]4[C@@]5(C)CCC(=O)C(C)(C)[C@@H]5CC[C@]43C)[C@@H]12`, the Activity result in the experiment on A-375 [1], in the experiment on PC-3 [3], with MCF7 [5], in the experiment with MGC-803 [7] and in the experiment with Bcap37 [9] was “Dose-dependent effect” each time. The IC50 in the experiment with A-375 [1] was 17.4 µM; in experiment [2] it was 14.1 µM; in the experiment with MCF7 [5] it was 10.8 µM; in the experiment with MGC-803 [7] it was 16.6 µM; in the experiment on Bcap37 [9], more than 20 µM.
For the molecule `C=C(C)[C@@H]1CC[C@]2(C(=O)OCCN3CCN(C(=O)C(CC)CCCC)CC3)CC[C@]3(C)[C@H](CC[C@@H]4[C@@]5(C)CCC(=O)C(C)(C)[C@@H]5CC[C@]43C)[C@@H]12` (some centres undefined), the Activity result in the experiment with A-375 [1], with PC-3 [3], in the experiment with MCF7 [5], in the experiment on MGC-803 [7] and in the experiment on Bcap37 [9] was “Dose-dependent effect” in each case. For the same molecule, the half-inhibitory concentration (IC50) was more than 20 µM with A-375 [1]; more than 20 µM in experiment [2]; 15.4 µM with MCF7 [5]; 13.4 µM in the experiment with MGC-803 [7]; 18.7 µM in the experiment with Bcap37 [9].
In the case of `C=C(C)[C@@H]1CC[C@]2(C(=O)O)CC[C@]3(C)[C@H](CC[C@@H]4[C@@]5(C)CCC(=O)C(C)(C)[C@@H]5CC[C@]43C)[C@@H]12` [BETUNOLIC ACID], the Activity result in the experiment on A-375 [1], in the experiment on PC-3 [3], in the experiment on MCF7 [5] and in the experiment with Bcap37 [9] was “Dose-dependent effect” in each case. Moreover, the IC50 in the experiment on A-375 [1] came to 28.9 µM; in experiment [2] it was 13.9 µM; with MCF7 [5], 18.2 µM; in the experiment on MGC-803 [7], 17.7 µM; in the experiment with Bcap37 [9] it was 25.7 µM.
With `C=C(C)[C@@H]1CC[C@]2(C(=O)OCCN3CCCC3)CC[C@]3(C)[C@H](CC[C@@H]4[C@@]5(C)CCC(=O)C(C)(C)[C@@H]5CC[C@]43C)[C@@H]12`, the Activity entry in the experiment on A-375 [1], with PC-3 [3], in the experiment on MCF7 [5], in the experiment on MGC-803 [7] and in the experiment on Bcap37 [9] was “Dose-dependent effect” each time. Moreover, the IC50 was 9.7 µM in the experiment on A-375 [1]; 12.3 µM in experiment [2]; 9.4 µM in the experiment with MCF7 [5]; 10.8 µM in the experiment on MGC-803 [7]; 10.2 µM with Bcap37 [9].
For the molecule `C=C(C)[C@@H]1CC[C@]2(C(=O)OCCCN(CC)CC)CC[C@]3(C)[C@H](CC[C@@H]4[C@@]5(C)CCC(=O)C(C)(C)[C@@H]5CC[C@]43C)[C@@H]12`, the Activity entry with A-375 [1], with PC-3 [3], in the experiment on MCF7 [5], in the experiment on MGC-803 [7] and in the experiment with Bcap37 [9] was “Dose-dependent effect” in each case. Besides, the half-maximal inhibitory concentration (IC50) in the experiment with A-375 [1] was 9.3 µM; in [2] it was 7 µM; in the experiment with MCF7 [5], 7.3 µM; with MGC-803 [7], 6.8 µM; in the experiment with Bcap37 [9], 6.1 µM.
Consider `C=C(C)[C@@H]1CC[C@]2(C(=O)OCCBr)CC[C@]3(C)[C@H](CC[C@@H]4[C@@]5(C)CCC(=O)C(C)(C)[C@@H]5CC[C@]43C)[C@@H]12`, for which the Activity entry with A-375 [1], in the experiment on PC-3 [3], in the experiment with MCF7 [5], with MGC-803 [7] and in the experiment with Bcap37 [9] was “Dose-dependent effect” in each case. Further, the IC50 (in the experiment with A-375 [1]; in [2]; in the experiment with MCF7 [5]; in the experiment with MGC-803 [7]; in the experiment with Bcap37 [9]) was more than 20 µM each time.
Turning to `C=C(C)[C@@H]1CC[C@]2(C(=O)OCCN3CCN(C(=O)CCCCCCCC)CC3)CC[C@]3(C)[C@H](CC[C@@H]4[C@@]5(C)CCC(=O)C(C)(C)[C@@H]5CC[C@]43C)[C@@H]12`, the Activity result in the experiment with A-375 [1], with PC-3 [3], with MCF7 [5], in the experiment on MGC-803 [7] and in the experiment with Bcap37 [9] was “Dose-dependent effect” each time. The IC50 with A-375 [1] was more than 20 µM; in [2] it was more than 20 µM; with MCF7 [5] it was 17.6 µM; in the experiment on MGC-803 [7], more than 20 µM; in the experiment on Bcap37 [9], more than 20 µM.
Take `C=C(C)[C@@H]1CC[C@]2(C(=O)OCCCN3CCCC3)CC[C@]3(C)[C@H](CC[C@@H]4[C@@]5(C)CCC(=O)C(C)(C)[C@@H]5CC[C@]43C)[C@@H]12`: the Activity entry in the experiment on A-375 [1], with PC-3 [3], in the experiment on MCF7 [5], in the experiment on MGC-803 [7] and in the experiment with Bcap37 [9] was “Dose-dependent effect” in each case. The IC50 in the experiment with A-375 [1] was 8.3 µM; in [2] it was 7.6 µM; in the experiment on MCF7 [5], 8.4 µM; in the experiment with MGC-803 [7] it was 7.4 µM; in the experiment with Bcap37 [9], 9.2 µM.
